Source: PubChem
Hits are enriched below; roughly 3.1% of the tested compounds scored in any of these assays.
HSF-1 act – increases HSF-1 driven luciferase reporter signal; 300,000 compounds, 1.7% hits; NIH3T3-HGL HSF-1 luciferase reporter, MG132, 8 h; 100% = twice DMSO control signal; AID 504408; activation, % at 9 µM;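 active = mean replicate activation of at least 50% with a set share of replicates each reaching 50%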
Hsp70 act – Hsp70 transcriptional activation, primary screen; activation, % at 10 µM; HeLa Hsp70 promoter luciferase reporter, luminescence; scaled: vehicle 0, proteasome-inhibitor control 100%; AID 1203; 200,000 compounds, 0.04% hits;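 active = activation above the mean across all tested compounds plus 3 SD, cutoff set per campaign, cut at about 5.5% in these data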
TbHK1 inh – T. brucei hexokinase 1 inhibition; AID 1430; 220,000 compounds, 0.11% hits; inhibition, % at 10 µM; recombinant TbHK1, G6PDH-coupled NADH A340;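 active = inhibition of 50% or more in the single-dose primary screen; inactive = inhibition below 50%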
HSP90 refold inh – blocks HSP90-mediated luciferase refolding in reticulocyte lysate; 290,000 compounds, 0.91% hits; inhibition, % at 5.6 µM; Rabbit reticulocyte lysate, luciferase refolding luminescence, 3 h;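 active = inhibition above the screen-wide mean plus 3 SD, computed separately per campaign, cut at about 16% in these data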;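 note: inhibitors lower the luminescence because luciferase stays unfolded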
HSF1 inh – HSF1 inhibition | NIH3T3-HGL HSE-luciferase, MG132-induced, luminescence 8 h; stronger effect = lower value | activity change, negative = inhibition, % at 7.5 µM (by protocol) | 300,000 compounds, 0.77% hits;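 active = more than half of replicate wells show activity change below -50%, luminescence cut by over half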;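 note: luciferase reports HSF-1 transcriptional activity via heat shock element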
HKDC1 inhibitor – inhibitors of human hexokinase HKDC1 | inhibition, % at 20 µM | 340,000 compounds, 0.16% hits | Q2TB90 | recombinant HKDC1, G6PDH/diaphorase resazurin coupled fluorescence;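 active = inhibition above about 35% when tested at 20 µM, limit read from the data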
Target sequence (Q2TB90 whole entry, looked up): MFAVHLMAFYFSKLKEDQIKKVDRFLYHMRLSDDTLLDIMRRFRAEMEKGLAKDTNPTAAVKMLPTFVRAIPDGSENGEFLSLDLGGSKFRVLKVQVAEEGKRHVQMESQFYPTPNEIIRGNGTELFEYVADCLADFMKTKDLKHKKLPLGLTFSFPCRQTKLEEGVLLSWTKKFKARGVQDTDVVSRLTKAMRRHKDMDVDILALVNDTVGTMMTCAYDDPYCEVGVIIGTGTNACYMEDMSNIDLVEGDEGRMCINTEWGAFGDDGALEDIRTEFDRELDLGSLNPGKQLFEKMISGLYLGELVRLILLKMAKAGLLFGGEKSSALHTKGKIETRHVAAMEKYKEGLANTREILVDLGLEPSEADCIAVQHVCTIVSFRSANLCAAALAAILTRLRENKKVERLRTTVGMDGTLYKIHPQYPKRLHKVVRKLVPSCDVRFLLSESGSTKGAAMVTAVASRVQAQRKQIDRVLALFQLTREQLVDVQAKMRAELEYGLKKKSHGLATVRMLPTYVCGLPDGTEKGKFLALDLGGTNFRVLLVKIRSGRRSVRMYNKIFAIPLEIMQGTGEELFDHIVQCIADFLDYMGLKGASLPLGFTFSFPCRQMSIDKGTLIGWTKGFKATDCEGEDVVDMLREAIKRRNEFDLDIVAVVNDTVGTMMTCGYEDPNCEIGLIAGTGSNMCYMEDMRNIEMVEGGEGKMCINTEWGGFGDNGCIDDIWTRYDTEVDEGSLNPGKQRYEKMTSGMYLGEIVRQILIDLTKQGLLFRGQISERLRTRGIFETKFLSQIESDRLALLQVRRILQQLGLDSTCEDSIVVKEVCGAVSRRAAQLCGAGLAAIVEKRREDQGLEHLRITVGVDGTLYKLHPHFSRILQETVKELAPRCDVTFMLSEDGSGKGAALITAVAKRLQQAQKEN
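Material: recombinant HKDC1 hexokinase; Amount: HKDC1 at 5 µg/mL; Medium: Tris pH 8.0 buffer with MgCl2, Tween-20, BSA, BME; Schedule: 90 min reaction incubation at room temperature, dark; Technique: coupled resazurin fluorescence, excitation 525 nm, emission 613 nm.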
Each line names hits and unclear results; the compound was inactive in the other large screens.

COc1cc(C(=O)OCC(=O)N2CCNC2=O)cc(Cl)c1OC	none (no result: HSF-1 act, Hsp70 act, TbHK1 inh, HSP90 refold inh, HSF1 inh)
O=C(Nc1ccc(Cl)cc1)/C(=C/c1cccc(O)c1)c1nc2ccccc2s1	HSF1 inh -76.0
CC(OC(=O)CN1C(=O)NC2(CCCC2)C1=O)C(=O)c1ccccc1 (centres undefined)	HSF1 inh -70 (no result: Hsp70 act, TbHK1 inh, HSP90 refold inh)
COc1cccc(-c2nnc(SCc3nc4ccccc4[nH]3)n2N)c1	HSF-1 act 71.5
CC(C)CCN(CCC(C)C)C(=O)Cc1c(O)c2ccccc2[nH]c1=O	HSF-1 act 53 (no result: Hsp70 act)
CCOC(=O)c1c(NC(=S)NCc2ccccc2)sc2c1CCN(C(=O)OCC)C2	HSF-1 act 72 (no result: Hsp70 act)
Cc1nc(-c2ccc(C(=O)Nc3ccc(F)cc3)cc2)cs1	HSF-1 act 66.9
COc1ccccc1-c1cc(C(F)(F)F)nc(S(=O)(=O)CCCC(=O)Nc2cccnc2Cl)n1	none (no result: HSF-1 act, HSF1 inh)
CCOC(=O)CC(=O)CSCC(=O)Nc1ccc(C)cc1	HSF-1 act 86.4
O=C(c1cc(C2CC2)nn1-c1ccccc1)N1CCN(c2ccc(O)cc2)CC1	none (no result: HSF-1 act, Hsp70 act, TbHK1 inh, HSP90 refold inh, HSF1 inh)
COc1cccc(NC(=O)c2sc3nc4n(c(=O)c3c2C)CCC4)c1	none (no result: Hsp70 act, TbHK1 inh)
O=C(Nc1ccccn1)c1ccc2ccccc2n1	HSF-1 act 74.3
CCc1ccc(OC(C)C(=O)N(Cc2ccco2)C2CCS(=O)(=O)C2)cc1 (centres undefined)	HSF1 inh -83 (no result: Hsp70 act, TbHK1 inh)
CS(=O)(=O)c1ccc(NC(=O)c2ccc3c(c2)S(=O)(=O)N=C2CCCCCN23)cc1	HSF1 inh -54 (no result: Hsp70 act, TbHK1 inh, HSP90 refold inh)
Cc1cc(S(=O)(=O)c2ccc([N+](=O)[O-])cn2)ccc1Br	none (no result: Hsp70 act, TbHK1 inh, HSP90 refold inh)
Cc1[nH]c2ccc(F)cc2c1CCN(Cc1cccnc1)C(=S)Nc1ccccc1	none
Cc1ccc2c(c1)N(CCC(=O)NC1CCCCC1C)C(=O)CO2 (centres undefined)	none (no result: Hsp70 act, TbHK1 inh)
Cc1ccc(N/N=C2\CS(=O)(=O)N(C)c3ccsc32)cc1	HSF-1 act 87.5
Cc1ccc(CCNC(=O)c2cccc(N3CCCC3=O)c2)cc1	none (no result: Hsp70 act, TbHK1 inh)
Cc1cc(C(=O)COC(=O)c2ccc(Cl)c(S(N)(=O)=O)c2)c(C)n1CC1CCCO1 (centres undefined)	HSF1 inh -56.7 (no result: Hsp70 act, TbHK1 inh, HSP90 refold inh)
COc1ccc(-c2ccc(NS(=O)(=O)c3cc([N+](=O)[O-])c(C)c([N+](=O)[O-])c3)cc2)nn1	none (no result: Hsp70 act, TbHK1 inh)
Cc1cc(C)c(C)c(S(=O)(=O)NCc2ccco2)c1C	HSF-1 act 78 (no result: HKDC1 inhibitor)
CCCCN(C(=O)c1ccc(N(C)S(=O)(=O)c2ccc(C)cc2)cc1)c1c(N)n(CC(C)C)c(=O)[nH]c1=O	none (no result: HSF-1 act, Hsp70 act, TbHK1 inh, HSP90 refold inh, HSF1 inh)
CN1C=CC(=C2C(=O)c3ccccc3C2=O)C=C1	none (no result: HKDC1 inhibitor)
CC(=O)c1ccc(NC(=O)c2ccc3nc(-c4ccco4)c(-c4ccco4)nc3c2)cc1	HKDC1 inhibitor 41
Cc1cccc2sc(NNC(=O)C3COc4ccccc4O3)nc12 (centres undefined)	HSF1 inh -87
COc1ccc(/C=C/C(=O)C(C(N)=O)=C2SCCS2)cc1	none
CCOc1ccc(-n2nnnc2-c2nc3ccccc3s2)cc1	HSF1 inh -57
CCOC(=O)c1ccc(NC(=O)/C=C/c2cccs2)cc1	HSF-1 act 53.2
O=C(Nc1ccc(F)cc1)c1ccc(=O)[nH]n1	HSF1 inh -71 (no result: Hsp70 act, TbHK1 inh)
O=C(Nc1ccc2c(c1)OCCO2)c1coc2ccccc2c1=O	HSF1 inh -51.6
O=C(CCS(=O)(=O)c1ccc(F)cc1)Nc1nc(-c2ccncc2)cs1	none (no result: Hsp70 act, TbHK1 inh)
O=C(CSC1=NCCS1)Nc1nc2ccccc2s1	HSF-1 act 56.3
CCOC(=O)N/N=C/c1ccccc1F	none
CCCCc1ccc(NC(=S)NCc2ccc(OC)cc2)cc1	HSF-1 act 51
Cc1ccc(NC(=O)C2CC(=O)OC23CCOC(C)(C)C3)cc1 (centres undefined)	none
O=C(CCCSc1ccc(Cl)cc1)Nc1ccccc1O	none (no result: Hsp70 act, TbHK1 inh)
Cc1ccc(S(=O)(=O)c2c(C)cc(C)nc2N2CCCCC2)cc1	HSF-1 act 58
CC(C)(C)OC(=O)NC(CNCc1ccccc1)Cc1ccccc1 (centres undefined)	none (no result: Hsp70 act, TbHK1 inh, HSP90 refold inh)
CCOc1ccc2nc(NC(=O)Cc3cccs3)sc2c1	none
COc1ccc(C2CC(c3ccccc3)=NN2C(=O)c2cccs2)cc1 (centres undefined)	HSF-1 act 71
COc1ccc(NC(=O)COC(=O)/C=C/C(=O)OCC(=O)Nc2ccc(OC)c(Cl)c2)cc1Cl	HSF-1 act 138.2
CC(=O)c1ccc(N(CC(=O)NC2CCCCC2)C(=O)CNC(=O)c2cccs2)cc1	none (no result: Hsp70 act, TbHK1 inh)
C/C(=N\OCC(=O)OCC(=O)NC(=O)c1ccccc1)c1ccc2c(c1)OCO2	none (no result: Hsp70 act, TbHK1 inh, HSP90 refold inh)
COc1ccccc1NC(=O)CN1C(=O)COc2ccc(S(=O)(=O)N3CCC(C)CC3)cc21	none (no result: Hsp70 act, TbHK1 inh)
N#Cc1cc(Cl)c(N2CCOCC2)cc1C#N	none
CCOc1ccc2nc(NC(=O)Nc3ccccc3)sc2c1	HSF-1 act 74
COc1cccc(N2CCN(c3ncccn3)CC2)c1	HSF-1 act 72.7
CC(=O)NC12CC3CC(C1)CC(C(=O)N(C)Cc1cccc(Cl)c1Cl)(C3)C2	none (no result: Hsp70 act, TbHK1 inh)
